# KCNQ1 block: inhibitors of human KCNQ1 potassium channel. P51787. CHO-K1 KCNQ1, FluxOR thallium flux fluorescence; active compounds read high. B-score at 10 µM. 310,000 tested, 1.3% active. AID 2642;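 active means compounds whose thallium flux B-score, printed positive for inhibition, exceeds three library SD while starting fluorescence stays within three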;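 further: channel opened by potassium depolarization with thallium stimulus after 20 min compound exposure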
# KCNK9 inh: blocks the human KCNK9 two-pore domain potassium channel; Q9NPC2; HEK293 KCNK9, FluxOR thallium flux fluorescence; active compounds read low; B-score at 10 µM; 310,000 tested, 1.2% active; AID 488922;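 active means ratio B-score over 3 SD below the library mean, with starting fluorescence within 5 SD of its mean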;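 further: negative B-score means less thallium flux so channel inhibition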
# Kir21 inh: Kir2.1 (mouse) channel inhibition. P35561. HEK293-Kir2.1, FluxOR thallium flux fluorescence; active compounds read low. B-score at 10 µM. 310,000 tested, 0.85% active. AID 1672;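 active means fluorescence ratio B-score at or below minus 3 SD of library scores, with starting-brightness B-score within 2 SD, cut at about -4.2 in these data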;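 further: channel flux triggered by added potassium and thallium sulfate stimulus; B-score of peak minus minimum fluorescence over baseline after thallium stimulus; more negative B-score means stronger Kir2.1 block with less thallium influx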
# KCNQ1 act: human KCNQ1 channel potentiation or activation | P51787 | CHO-K1 KCNQ1, thallium flux FluxOR fluorescence; active compounds read high | B-score at 10 µM | 310,000 tested, 0.35% active;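 active means fluorescence ratio B-score, a plate-corrected score, at least three library SD, with initial intensity B-score within 5 SD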
#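 System: CHO-K1 cells stably expressing KCNQ1 / Medium: assay buffer for compound exposure, DMSO matched across wells / Reagent: thallium- and potassium-containing depolarizing buffer / Compound: one concentration, matched DMSO / Incubation: 20 min compound pretreatment at room temperature / Measured by: kinetic FluxOR fluorescence, 10 s baseline plus 110 s post-stimulus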
# hERG rescue: shields human hERG channel from block by proarrhythmic agents; Q12809; CHO-hERG, FluxOR thallium flux, dofetilide IC70 present; activation (rescue from dofetilide block), less the hit threshold, % at 10 µM; 310,000 tested, 0.51% active;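 active means activation above the mean of controls blocked by dofetilide plus 5 SD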;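 further: thallium influx through hERG after potassium depolarization seen as dye fluorescence rise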
# KCNK3 block: human KCNK3 channel inhibition, primary screen; O14649; CHO-KCNK3 thallium flux, FluxOR fluorescence; active compounds read low; B-score at 10 µM; 340,000 tested, 0.84% active; AID 602410;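 active means B-score under library mean minus 4 SD, starting fluorescence ratio at most library mean plus 5 SD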;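 further: more negative B-score means stronger inhibition of thallium flux through KCNK3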
# Target sequence (O14649 whole entry, looked up): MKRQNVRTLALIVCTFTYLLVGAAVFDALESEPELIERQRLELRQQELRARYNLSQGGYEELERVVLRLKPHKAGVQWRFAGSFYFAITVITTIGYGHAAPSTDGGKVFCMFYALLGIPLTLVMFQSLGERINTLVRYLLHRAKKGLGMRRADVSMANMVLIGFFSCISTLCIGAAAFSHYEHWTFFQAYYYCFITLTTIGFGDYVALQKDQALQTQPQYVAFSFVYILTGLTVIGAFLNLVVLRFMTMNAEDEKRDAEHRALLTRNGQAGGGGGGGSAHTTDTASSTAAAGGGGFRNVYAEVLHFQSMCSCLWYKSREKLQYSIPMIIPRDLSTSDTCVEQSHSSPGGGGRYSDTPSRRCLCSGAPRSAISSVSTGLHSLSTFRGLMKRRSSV
# * = called active by the depositor; i = inactive; . = no result given. This is a sample that favours compounds with a hit; in the whole collection about 3.7% have one here.
SMILES,KCNQ1 block,KCNK9 inh,Kir21 inh,KCNQ1 act,hERG rescue,KCNK3 block
CS(=O)(=O)Nc1cccc(-c2cnc3ccccc3n2)c1,i,i,0.05,i,-8,i
COc1ccc(-c2c[n+](CC(=O)c3ccccc3)c3n2CCCCC3)cc1,i,i,-0.45,i,-8,i
COc1ccc(-c2c[n+]3c4n2CCCCC4=C(c2ccc(Br)cc2)C3)cc1,11*,i,0.49,i,-33,i
O=C(Nc1cccc([N+](=O)[O-])c1)NC1CCCCCCC1,7*,i,1.5,i,-18,i
Cc1ccc(C)c(N(CC(=O)NC2CCCC2)S(=O)(=O)c2ccccc2)c1,i,i,-0.26,i,-5,i
COc1ccccc1CCCNC(=O)C1CCC(=O)N(CCc2cccc(F)c2)C1 (configuration not stated),i,i,-1.2,i,-5,i
CSCCC(NC(=O)c1ccco1)C(=O)NCC(c1ccccc1)N(C)C (configuration not stated),.,.,.,.,.,i
Cc1ccc([N+](=O)[O-])c(OCCCN2CCCCCC2)c1,i,i,0.63,i,-1,i
COc1ccc(-c2nnc(-c3ccccc3O)o2)cc1,i,i,0.26,i,5.1*,i
Cc1nn(-c2ccccn2)c2c1C(c1ccccc1Cl)C1=C(N2)c2ccccc2C1=O (configuration not stated),i,-7*,-0.36,i,-8,i
COc1ccc(C(=O)c2sc(Nc3ccccc3)c(C(=O)Nc3ccc(OC)c(OC)c3)c2N)cc1,7*,i,-0.02,i,-16,i
COC(=O)C1=C(C)N(Cc2ccccc2)C(=NCCCCO)N[C@H]1c1ccccc1,i,i,-4.6*,i,-4,.
CC(C)c1ccc(/C=N/n2c(COc3ccccc3)n[nH]c2=S)cc1,i,i,1.2,16*,-2,i
COc1cccc(NC(=S)N(C)C2CCN(C)CC2)c1,i,i,-1.2,i,-7,i
Cc1ccccc1NC1=C(Cl)C(=O)N(C2CCCCC2)C1=O,i,i,-1.6,i,-9,i
CSc1cccc(-n2ccc(=O)c(C)c2C)c1,i,i,1.2,i,-5,i
CCC1C(=O)CC(c2ccc([N+](=O)[O-])cc2)NC1c1ccc([N+](=O)[O-])cc1 (configuration not stated),8*,i,0.14,i,-15,i
Cc1onc(-c2ccccc2)c1CNS(=O)(=O)c1cccc(Br)c1,i,i,-6.4*,i,-9,i
CC12CCC(C(=O)NCc3ccc4c(c3)OCO4)(CC1=O)C2(C)C (configuration not stated),i,i,2.2,i,5.3*,i
CC(C)C(C)(C#N)NC(=O)CSc1nc2scc(-c3ccco3)c2c(=O)n1-c1ccccc1 (configuration not stated),i,i,0.51,i,-7,i
Cc1ccc(C(=O)NCC(=O)OCC(=O)NC(C)C2CC3CCC2C3)cc1 (configuration not stated),.,.,.,.,.,i
CC1(C)C2CCC1(C)C(SC(=N)N)C2 (configuration not stated),.,.,.,.,.,i
C=C1/C=C(\C)C(C)(O)CC(O)CC(=O)C(O)C(O)C(C)CC(C)OC(=O)/C(C)=C/CC/C=C/C(OC)C(O)CC(C)C1 (configuration not stated),.,.,.,.,.,i
COc1ccc(-c2ccc(/C=N/NC(=O)c3cccnc3)o2)c([N+](=O)[O-])c1,i,i,-2.3,i,16*,i
O=C(/C=C/c1cccc(Br)c1)NC1CCN(Cc2ccccc2)CC1,i,i,-5.8*,i,-9,i
SMILES,KCNQ1 block,KCNK9 inh,Kir21 inh,KCNQ1 act,hERG rescue,KCNK3 block
COC(=O)c1ccc(OC(=O)CCN2c3ccccc3Sc3ccccc32)cc1,i,-7.5*,-0.4,i,-11,i
Cc1ccc(S(=O)(=O)c2cn(C)c3cc(N4CCN(C)CC4)c(F)cc3c2=O)c(C)c1,i,i,-0.16,i,-8,i
COc1ccc(CCn2c(C)nc3c(c(=O)c4ccccc4n3C)c2=O)cc1,i,i,-1.2,i,-3,i
CC(C)c1nc2scc(-c3ccc(Cl)cc3)c2c(=O)n1N,i,i,3.1,i,-13,i
C/C(Sc1nnc(Cc2ccccc2)o1)=C(\O)c1ccccc1,.,.,.,.,.,i
CC(C)Cc1ccc(C(C)C(=O)Nc2ccc(O)cc2)cc1 (configuration not stated),i,i,-0.47,10*,-11,i
Cc1cc(C)c(OCCCNCc2ccccc2)c(Br)c1,i,i,-16*,i,-14,i
Cc1ccc(OCC(=O)NNC(=S)NC(=O)c2ccc(Br)o2)c(C)c1,i,i,-0.27,69*,-9,i
O=C(O)CNS(=O)(=O)c1ccc(Br)s1,i,i,-1.1,i,-6,i
CCN(CC)CCCNc1nc2cc(OC)c(OC)cc2c2nc(-c3cccnc3)nn12,11*,i,0.03,i,-7,i
CC(C)(C)OC(=O)COc1cc(OCC(=O)OC(C)(C)C)c2c(=O)cc(-c3ccccc3)oc2c1,.,.,.,.,.,-9.1*
COc1ccc(Cl)cc1S(=O)(=O)N1CCN(Cc2ccc3c(c2)OCO3)CC1,i,i,-0.39,i,-14,i
O=C(Nc1ccncc1)c1cc(-c2cccc(Br)c2)nc2ccccc12,i,i,-0.05,i,-16,i
CCOC(=O)N1CCN(c2ncnc3scc(-c4ccc(Cl)cc4)c23)CC1,i,i,0.9,i,-4,i
NC(N)=Nc1ccc(C=C2C=Cc3ccccc32)cc1,.,.,.,.,.,i

# From PubChem BioAssay
